Measurements taken from ChEMBL document CHEMBL1914406, “Inhibitory effect of novel 5-O-acyl juglones on mammalian DNA polymerase activity, cancer cell growth and inflammatory response” (Bioorg Med Chem, 2011).
The source made the active and inactive calls. The rule behind the calls is not given here.

Experiments:
[1] = target: T1, DNA polymerase lambda (Homo sapiens) (UniProt Q9UGP5); assay: Inhibition of recombinant His-tagged human DNA polymerase lambda using poly(dA)/oligo(dT)18 (A/T = 2/1) and dTTP as the DNA template-primer and nucleotide substrate at 10 uM after 60 mins
T1 sequence (whole entry): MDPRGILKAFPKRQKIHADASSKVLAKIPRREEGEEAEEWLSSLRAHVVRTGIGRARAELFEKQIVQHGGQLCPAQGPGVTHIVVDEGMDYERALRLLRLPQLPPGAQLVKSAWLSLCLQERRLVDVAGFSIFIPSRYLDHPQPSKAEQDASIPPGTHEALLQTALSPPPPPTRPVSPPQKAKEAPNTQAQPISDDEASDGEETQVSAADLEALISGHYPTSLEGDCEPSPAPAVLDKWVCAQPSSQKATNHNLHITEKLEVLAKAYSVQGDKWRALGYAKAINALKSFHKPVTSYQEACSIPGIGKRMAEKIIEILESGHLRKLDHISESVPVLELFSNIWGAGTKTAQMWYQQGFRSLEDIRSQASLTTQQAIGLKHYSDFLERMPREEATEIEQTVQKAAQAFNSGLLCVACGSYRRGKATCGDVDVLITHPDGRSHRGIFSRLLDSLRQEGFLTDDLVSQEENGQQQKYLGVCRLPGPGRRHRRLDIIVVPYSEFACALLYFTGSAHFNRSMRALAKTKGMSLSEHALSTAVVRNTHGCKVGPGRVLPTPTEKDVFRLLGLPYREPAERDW
Procedure, shortened: (§1)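 Compound in DMSO, sonicated 30 s. Premixed 0 °C, 10 min with enzyme (0.05 units) in 50 mM Tris-HCl pH 7.5, 1 mM DTT, 50% glycerol, 0.1 mM EDTA, then added to standard reaction mixture. Template-primers: poly(dA)/oligo(dT)18 (2/1) for pols, oligo(dT)18 for TdT, poly(rA)/oligo(dT)18 for HIV-1 RT, with [3H]dTTP. 60 min at 37 °C (Taq 74 °C). Activity relative to no-inhibitor control; mean ± SE of three experiments.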

[2] = test system: RAW264.7; assay: Cytotoxicity against mouse RAW264.7 cells at 5 uM; assay type: cell-based; settings: raw264.7, 5 µM
[3] = organism: Homo sapiens; assay: Inhibition of histidine-tagged human DNA polymerase gamma using bovine deoxyribonuclease 1-treated DNA and dNTP as the DNA template-primer and nucleotide substrate at 10 uM after 60 mins
[4] = Cytotoxicity against mouse RAW264.7 cells; assay type: cell-based; settings: read-out: LD50 (the source's name)
[5] = target: T2, DNA polymerase kappa (Homo sapiens) (UniProt Q9UBT6); assay: Inhibition of C-terminal His6-tagged human DNA polymerase kappa (amino acids 1 to 560) using poly(dA)/oligo(dT)18 (A/T = 2/1) and dTTP as the DNA template-primer and nucleotide substrate at 10 uM after 60 mins
T2 sequence (whole entry): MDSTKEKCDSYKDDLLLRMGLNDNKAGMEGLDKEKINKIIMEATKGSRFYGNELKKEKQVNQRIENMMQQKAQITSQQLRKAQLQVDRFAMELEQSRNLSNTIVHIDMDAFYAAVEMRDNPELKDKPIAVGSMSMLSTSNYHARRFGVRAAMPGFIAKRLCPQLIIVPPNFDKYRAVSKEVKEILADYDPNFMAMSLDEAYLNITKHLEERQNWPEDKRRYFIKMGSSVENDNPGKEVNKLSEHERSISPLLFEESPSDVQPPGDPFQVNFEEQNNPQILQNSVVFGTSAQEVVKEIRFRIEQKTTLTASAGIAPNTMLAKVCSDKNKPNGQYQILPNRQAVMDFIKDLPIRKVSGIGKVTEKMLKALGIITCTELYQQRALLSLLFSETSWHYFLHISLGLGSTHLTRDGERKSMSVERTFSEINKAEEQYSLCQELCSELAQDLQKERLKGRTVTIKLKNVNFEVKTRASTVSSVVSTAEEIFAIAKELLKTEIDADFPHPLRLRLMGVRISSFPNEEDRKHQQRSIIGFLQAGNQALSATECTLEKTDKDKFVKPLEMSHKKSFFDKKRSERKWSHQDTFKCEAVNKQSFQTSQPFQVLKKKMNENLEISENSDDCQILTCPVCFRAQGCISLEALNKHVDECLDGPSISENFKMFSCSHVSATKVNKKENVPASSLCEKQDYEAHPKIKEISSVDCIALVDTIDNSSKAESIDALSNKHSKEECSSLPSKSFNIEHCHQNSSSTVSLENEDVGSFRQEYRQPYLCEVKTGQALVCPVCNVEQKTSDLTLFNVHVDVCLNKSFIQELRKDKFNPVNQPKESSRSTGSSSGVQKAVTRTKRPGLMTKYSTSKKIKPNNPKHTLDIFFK

[6] = organism: Bos taurus; assay: Inhibition of calf DNA polymerase alpha using poly(dA)/oligo(dT)18 (A/T = 2/1) and dTTP as the DNA template-primer and nucleotide substrate at 10 uM after 60 mins; procedure, shortened: as §1
[7] = target: T2, DNA polymerase kappa (Homo sapiens); assay: Inhibition of C-terminal His6-tagged human DNA polymerase kappa (amino acids 1 to 560) using bovine deoxyribonuclease 1-treated DNA and dNTP as the DNA template-primer and nucleotide substrate at 10 uM after 60 mins
[8] = test system: Mus musculus; assay: Antiinflammatory activity in mouse assessed as inhibition of TPA-induced mouse ear edema at 500 ug/ear administered 30 mins before TPA challenge measured after 7 hrs relative to untreated control; assay type: functional, organism-based
Procedure, shortened: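 Compound (500 µg) applied to one mouse ear; 30 min later TPA (0.5 µg) applied to both ears. Edema scored after 7 h and expressed as percentage of edema. Mean ± SE, n = 6.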

[9] = organism: Homo sapiens; assay: Inhibition of histidine-tagged human DNA polymerase gamma using poly(dA)/oligo(dT)18 (A/T = 2/1) and dTTP as the DNA template-primer and nucleotide substrate at 10 uM after 60 mins; procedure, shortened: as §1
[10] = organism: Bos taurus; assay: Inhibition of calf DNA polymerase alpha using bovine deoxyribonuclease 1-treated DNA and dNTP as the DNA template-primer and nucleotide substrate at 10 uM after 60 mins
[11] = target: T1, DNA polymerase lambda (Homo sapiens); assay: Inhibition of recombinant His-tagged human DNA polymerase lambda using bovine deoxyribonuclease 1-treated DNA and dNTP as the DNA template-primer and nucleotide substrate at 10 uM after 60 mins
[12] = test system: Nucleic Acid; assay: Binding affinity to DNA assessed as thermal transition of DNA relative to control; assay type: nucleic-acid assay
[13] = test system: HCT-116; assay: Cytotoxicity against human HCT116 cells at 100 uM by WST-1 assay; assay type: functional, cell-based
Procedure, shortened: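 HCT116 colon carcinoma cells (ATCC) grown in McCoy's 5A with 10% FBS, penicillin and streptomycin, 37 °C, 5% CO2. Plated at 1 × 10⁴ cells/well together with compound, which was diluted from a 10 mM DMSO stock into medium (final 0.5% DMSO). Incubated 24 h. Viability read by WST-1, expressed relative to untreated cells.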

[14] = test system: RAW264.7; assay: Antiinflammatory activity in mouse RAW264.7 cells assessed as inhibition of LPS-induced TNFalpha secretion at 5 uM treated 30 mins before LPS challenge measured after 24 hrs by ELISA; assay type: functional, cell-based
Procedure, shortened: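 RAW264.7 cells in MEM with 4.5 g/L glucose, 10% FCS, 5 mM L-glutamine, at 37 °C in 5% CO2. Seeded at 5 × 10⁴ cells/well and grown 24 h. Compound (final 1 and 5 µM) given 30 min before 100 ng/mL LPS. After 24 h, TNF-α in the medium measured by ELISA, relative to the no-compound value (100%). Mean ± SE, n = 4.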

| SMILES | inhibition [1] | Activity [2] | inhibition [3] | CC50 [4] [µM] | inhibition [5] | inhibition [6] | inhibition [7] | Activity [8] | inhibition [9] | inhibition [10] | inhibition [11] | Activity [12] | Activity [13] | Activity [14] |
| --- | --- | --- | --- | --- | --- | --- | --- | --- | --- | --- | --- | --- | --- | --- |
| CCCCC/C=C\C/C=C\CCCCCCCC(=O)Oc1cccc2c1C(=O)C=CC2=O | Active | Non-toxic | Active | > 10 | Active | Active | Active | Active | Active | Active | Active | inactive | – | – |
| CC/C=C\C/C=C\C/C=C\CCCCCCCC(=O)Oc1cccc2c1C(=O)C=CC2=O | Active | Non-toxic | Active | > 10 | Active | Active | Active | Active | Active | Active | Active | inactive | – | – |
| CCCCCC(=O)Oc1cccc2c1C(=O)C=CC2=O | Active | Non-toxic | Active | > 10 | Active | Active | Active | Active | Active | Active | Active | inactive | – | – |
| CC/C=C\C/C=C\C/C=C\C/C=C\C/C=C\C/C=C\CCC(=O)Oc1cccc2c1C(=O)C=CC2=O | Active | Non-toxic | Active | > 10 | Active | Active | Active | Active | Active | Active | Active | inactive | – | – |
| CCC(=O)Oc1cccc2c1C(=O)C=CC2=O | Active | Non-toxic | Active | > 10 | Active | Active | Active | Active | Active | Active | Active | inactive | – | – |
| CC/C=C\C/C=C\C/C=C\C/C=C\C/C=C\CCCC(=O)Oc1cccc2c1C(=O)C=CC2=O | Active | Non-toxic | Active | > 10 | Active | Active | Active | Active | Active | Active | Active | inactive | – | – |
| O=C1C=CC(=O)c2c(O)cccc21 [JUGLONE] | Active | Non-toxic | Active | – | Active | Active | Active | Active | Active | Active | Active | – | Active | Active |
| CCCCCCCCCCCCCCCCCC(=O)Oc1cccc2c1C(=O)C=CC2=O | Active | Non-toxic | Active | > 10 | Active | Active | Active | Active | Active | Active | Active | inactive | – | – |
